Experimental data published in ChEMBL document CHEMBL2203144, “Synthesis and evaluation of antimicrobial activity of 4H-pyrimido[2,1-b]benzothiazole, pyrazole and benzylidene derivatives of curcumin” (Eur J Med Chem, 2012).
The source made the active and inactive calls. The calls are words filed in the database; no cut-off is given here.

Key:
Aspergillus fumigatus [1] = assay: Antifungal activity against Aspergillus fumigatus after 72 hrs by agar disk diffusion method; assay type: functional
Outline: (§1)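 Sterile filter-paper discs dipped in the acetone dilutions of compound (20–0.315 µM/mL), then dried to remove acetone. Sabouraud dextrose agar plates spread with 1 mL fungal culture. Discs placed aseptically; one drug-free disc served as growth control; fluconazole reference. Plates incubated upright 72 h at 28 °C. Zone of inhibition measured in mm with a scale.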

Escherichia coli = assay: Antibacterial activity against Escherichia coli ATCC 35218 after 24 hrs by broth microdilution method; assay type: functional
Outline: (§2)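 Microwell broth dilution in brain heart infusion broth (nutrient broth adjusted to pH 7.0). Inoculum from 16 h cultures, adjusted to 0.5 McFarland (1.5 × 10⁸ CFU/mL). 10 µL compound (serial dilutions 20 down to 0.625 or 0.312 µM/mL) plus 10 µL culture added to 150 µL broth. Incubated 24 h at 37 °C. MIC95 is the lowest concentration with no turbidity. Ciprofloxacin reference; inoculum and broth controls.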

Salmonella typhi = assay: Antibacterial activity against Salmonella typhi ATCC 15499 after 24 hrs by broth microdilution method; assay type: functional, Salmonella enterica subsp. enterica serovar Typhi
Outline: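 Broth microdilution in brain heart infusion broth in microwells. Inoculum was prepared from 16 h cultures adjusted to the 0.5 McFarland standard (1.5 × 10⁸ CFU/mL). Compounds were serially diluted from 20 down to 0.625 µM/mL and added to the broth, followed by the bacterial culture. Plates were incubated 24 h at 37 °C, with optical density read. MIC95 was the lowest concentration giving no turbidity. Inoculum and broth controls were included.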

Aspergillus flavus [2] = assay: Antifungal activity against Aspergillus flavus after 72 hrs by agar disk diffusion method; assay type: functional; outline: as §1
Aspergillus niger [3] = assay: Antifungal activity against Aspergillus niger after 72 hrs by agar disk diffusion method; assay type: functional; outline: as §1
Aspergillus fumigatus [4] = assay: Antifungal activity against Aspergillus fumigatus after 72 hrs by broth dilution method; assay type: functional
Outline: (§3)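 Compounds and fluconazole reference were dissolved in acetone at 120 µM/mL and serially diluted to 20–0.315 µM/mL. 10 µL compound plus 10 µL fungal culture broth added to 150 µL Sabouraud dextrose medium per well. Optical density recorded, then incubated 72 h at 28 °C. MIC95 taken from absence of turbidity. Acetone-at-same-dilution solvent control.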

Staphylococcus aureus = assay: Antibacterial activity against Staphylococcus aureus ATCC 11632 after 24 hrs by broth microdilution method; assay type: functional; outline: as §2
Aspergillus flavus [5] = assay: Antifungal activity against Aspergillus flavus after 72 hrs by broth dilution method; assay type: functional; outline: as §3
Aspergillus niger [6] = assay: Antifungal activity against Aspergillus niger after 72 hrs by broth dilution method; assay type: functional; outline: as §3
Providencia rettgeri = assay: Antibacterial activity against Providencia rettgeri DRDE after 24 hrs by broth microdilution method; assay type: functional; outline: as §2
[7] = Cytotoxicity against human L123 cells after 48 hrs by MTT assay; assay type: cell-based
Outline: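 MTT assay. 2×10³ cells per well in MEM + 10% FBS, attached 24 h, then treated at 5, 10, 20, 50 and 100 µM/mL for 48 h; controls received medium with 0.2% DMSO. Duplicate treatments. Cells PBS-washed, given MTT (stock 1 mg/mL) for 4 h at 37 °C. Formazan dissolved in DMSO, read at 590 nm. IC50 is the concentration reducing viability by 50%.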

Bacillus cereus = assay: Antibacterial activity against Bacillus cereus MTCC 7350 after 24 hrs by broth microdilution method; assay type: functional; outline: as §2
Pseudomonas aeruginosa = assay: Antibacterial activity against Pseudomonas aeruginosa ATCC 23564 after 24 hrs by broth microdilution method; assay type: functional; outline: as §2

| SMILES | inhibition zone (IZ) (Aspergillus fumigatus [1]) | MIC95 (Escherichia coli) | MIC95 (Salmonella typhi) [uM/ml] | inhibition zone (IZ) (Aspergillus flavus [2]) | inhibition zone (IZ) (Aspergillus niger [3]) | MIC95 (Aspergillus fumigatus [4]) | MIC95 (Staphylococcus aureus) [uM/ml] | MIC95 (Aspergillus flavus [5]) | MIC95 (Aspergillus niger [6]) | MIC95 (Providencia rettgeri) | IC50 [7] [uM/ml] | MIC95 (Bacillus cereus) [uM/ml] | MIC95 (Pseudomonas aeruginosa) | MIC95 (Salmonella typhi; Salmonella enterica subsp. enterica serovar Typhi) |
| --- | --- | --- | --- | --- | --- | --- | --- | --- | --- | --- | --- | --- | --- | --- |
| COc1cc(/C=C/C(=O)C(=Cc2ccc(N(C)C)cc2)C(=O)/C=C/c2ccc(O)c(OC)c2)ccc1O | 20 mm | inactive | 2.5 | inactive | 15 mm | 1.25 uM/ml | 5 | inactive | 5 uM/ml | inactive | > 100 | 0.625 | 1.25 uM/ml | – |
| COc1cc(/C=C/C(=O)C2=C(/C=C/c3ccc(O)c(OC)c3)N=C3Sc4ccccc4N3C2c2ccccc2O)ccc1O (centres undefined) | inactive | inactive | – | inactive | inactive | inactive | 20 | inactive | inactive | inactive | 50 | 5 | 20 uM/ml | inactive |
| COc1cc(/C=C/c2cc(/C=C/c3ccc(O)c(OC)c3)n(-c3ccc([N+](=O)[O-])cc3[N+](=O)[O-])n2)ccc1O | inactive | inactive | 2.5 | 20 mm | 17 mm | inactive | 1.25 | 1.25 uM/ml | 2.5 uM/ml | inactive | > 100 | 1.25 | inactive | – |
